Reference: ChEMBL document CHEMBL4382192, “Discovery of a potent dual ALK and EGFR T790M inhibitor” (Eur J Med Chem, 2017)

Assays:
[1] = molecular target: Mitogen-activated protein kinase 9 (Homo sapiens) (UniProt P45984); experiment: Binding affinity to wild-type human full length JNK2 (M1 to Q382 residues) expressed in mammalian expression system assessed as residual binding level at 1 uM by Kinomescan method relative to control
How it was run: (§1)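 Single-point kinome-wide KINOMEscan binding panel, test compound at 1 μM, run by the provider's standard protocol.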

[2] = test system: ALK tyrosine kinase receptor (Homo sapiens), Q9UM73 [C1156Y]; experiment: Binding affinity to wild-type human partial length ALK C1156Y mutant (I1088 to E1409 residues) expressed in mammalian expression system assessed as residual binding level at 1 uM by Kinomescan method relative to control
[3] = molecular target: LIM domain kinase 2 (Homo sapiens) (UniProt P53671); experiment: Binding affinity to wild-type human full length LIMK2 (M1 to P638 residues) expressed in bacterial expression system assessed as residual binding level at 1 uM by Kinomescan method relative to control; how it was run: as §1
Chain of LIM domain kinase 2 (Homo sapiens) (P53671 whole entry, looked up, the tested form may be a part): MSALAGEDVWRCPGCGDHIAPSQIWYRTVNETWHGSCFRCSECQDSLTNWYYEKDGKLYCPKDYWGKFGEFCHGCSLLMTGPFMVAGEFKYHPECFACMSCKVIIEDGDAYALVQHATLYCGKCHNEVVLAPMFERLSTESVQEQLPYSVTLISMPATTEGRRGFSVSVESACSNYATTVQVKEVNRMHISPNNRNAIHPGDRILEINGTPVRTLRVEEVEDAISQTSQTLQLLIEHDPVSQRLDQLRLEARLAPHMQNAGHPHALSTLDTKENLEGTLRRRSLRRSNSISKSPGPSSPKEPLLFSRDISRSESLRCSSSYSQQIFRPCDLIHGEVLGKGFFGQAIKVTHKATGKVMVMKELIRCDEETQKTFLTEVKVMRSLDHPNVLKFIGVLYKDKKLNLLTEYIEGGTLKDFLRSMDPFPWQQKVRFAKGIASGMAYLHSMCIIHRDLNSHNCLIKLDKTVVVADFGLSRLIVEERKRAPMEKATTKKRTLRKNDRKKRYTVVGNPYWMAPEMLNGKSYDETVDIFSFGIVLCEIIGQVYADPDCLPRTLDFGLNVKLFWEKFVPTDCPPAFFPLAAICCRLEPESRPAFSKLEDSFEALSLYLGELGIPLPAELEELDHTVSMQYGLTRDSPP

[4] = molecular target: Ephrin type-A receptor 4 (Homo sapiens) (UniProt P54764); experiment: Binding affinity to wild-type human partial length EPHA4 (T601 to R897 residues) expressed in bacterial expression system assessed as residual binding level at 1 uM by Kinomescan method relative to control
[5] = molecular target: Dual serine/threonine and tyrosine protein kinase (Homo sapiens) (UniProt Q6XUX3); experiment: Binding affinity to wild-type human full length RIPK5 (M1 to T929 residues) expressed in mammalian expression system assessed as residual binding level at 1 uM by Kinomescan method relative to control
Chain of Dual serine/threonine and tyrosine protein kinase (Homo sapiens) (Q6XUX3 whole entry, the tested form may be a part): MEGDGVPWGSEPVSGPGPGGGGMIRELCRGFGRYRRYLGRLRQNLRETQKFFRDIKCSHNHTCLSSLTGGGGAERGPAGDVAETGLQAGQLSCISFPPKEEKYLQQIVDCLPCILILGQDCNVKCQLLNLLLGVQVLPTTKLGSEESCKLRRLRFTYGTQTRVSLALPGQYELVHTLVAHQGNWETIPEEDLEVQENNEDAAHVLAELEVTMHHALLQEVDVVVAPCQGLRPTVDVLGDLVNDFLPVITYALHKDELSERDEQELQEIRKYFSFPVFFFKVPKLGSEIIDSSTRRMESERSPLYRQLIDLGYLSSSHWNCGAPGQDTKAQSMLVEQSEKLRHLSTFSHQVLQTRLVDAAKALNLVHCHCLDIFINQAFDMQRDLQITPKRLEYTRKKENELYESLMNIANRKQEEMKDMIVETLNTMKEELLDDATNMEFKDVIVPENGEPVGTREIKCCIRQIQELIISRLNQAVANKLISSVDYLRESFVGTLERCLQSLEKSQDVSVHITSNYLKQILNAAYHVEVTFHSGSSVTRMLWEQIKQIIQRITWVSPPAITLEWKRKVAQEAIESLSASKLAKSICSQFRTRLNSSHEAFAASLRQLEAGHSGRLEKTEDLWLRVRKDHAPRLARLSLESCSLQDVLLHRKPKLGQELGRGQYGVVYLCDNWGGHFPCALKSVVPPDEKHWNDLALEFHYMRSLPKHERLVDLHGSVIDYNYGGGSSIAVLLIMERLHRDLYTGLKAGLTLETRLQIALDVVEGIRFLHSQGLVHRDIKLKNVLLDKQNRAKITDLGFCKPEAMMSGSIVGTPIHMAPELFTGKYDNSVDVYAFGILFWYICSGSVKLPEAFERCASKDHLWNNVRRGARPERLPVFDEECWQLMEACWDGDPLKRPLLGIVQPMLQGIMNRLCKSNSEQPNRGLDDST

[6] = molecular target: Discoidin domain-containing receptor 2 (Homo sapiens) (UniProt Q16832); experiment: Binding affinity to wild-type human partial length DDR2 (V555 to E855 residues) expressed in mammalian expression system assessed as residual binding level at 1 uM by Kinomescan method relative to control
[7] = molecular target: Mitogen-activated protein kinase kinase kinase kinase 2 (Homo sapiens) (UniProt Q12851); experiment: Binding affinity to wild-type human partial length MAP4K2 (M1 to G318 residues) expressed in mammalian expression system assessed as residual binding level at 1 uM by Kinomescan method relative to control
Chain of Mitogen-activated protein kinase kinase kinase kinase 2 (Homo sapiens) (Q12851 whole entry, the tested form may be a part): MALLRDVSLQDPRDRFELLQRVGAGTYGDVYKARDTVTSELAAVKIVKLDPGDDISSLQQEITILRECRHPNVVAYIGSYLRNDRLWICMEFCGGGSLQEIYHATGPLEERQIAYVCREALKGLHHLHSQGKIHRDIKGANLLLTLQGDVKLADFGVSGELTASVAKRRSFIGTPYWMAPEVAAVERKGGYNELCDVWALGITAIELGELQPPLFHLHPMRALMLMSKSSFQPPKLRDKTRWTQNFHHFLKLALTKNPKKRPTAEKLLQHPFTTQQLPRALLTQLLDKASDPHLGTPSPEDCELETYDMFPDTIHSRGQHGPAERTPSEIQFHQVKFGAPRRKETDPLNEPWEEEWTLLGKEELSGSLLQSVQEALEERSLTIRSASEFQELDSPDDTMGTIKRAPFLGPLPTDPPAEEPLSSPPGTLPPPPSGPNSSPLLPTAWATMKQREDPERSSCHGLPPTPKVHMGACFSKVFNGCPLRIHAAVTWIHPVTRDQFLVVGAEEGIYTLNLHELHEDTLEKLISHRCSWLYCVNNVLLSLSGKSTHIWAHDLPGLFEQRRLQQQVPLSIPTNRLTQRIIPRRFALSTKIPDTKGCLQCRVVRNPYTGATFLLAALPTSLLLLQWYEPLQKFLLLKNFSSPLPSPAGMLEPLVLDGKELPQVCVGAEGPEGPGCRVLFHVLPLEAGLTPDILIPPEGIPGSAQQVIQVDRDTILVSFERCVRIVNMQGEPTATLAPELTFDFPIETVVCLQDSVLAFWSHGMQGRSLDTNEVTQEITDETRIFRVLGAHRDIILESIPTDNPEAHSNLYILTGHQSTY

[8] = molecular target: Serine/threonine-protein kinase DCLK3 (Homo sapiens) (UniProt Q9C098); experiment: Binding affinity to wild-type human partial length DCAMKL3 (E140 to V628 residues) expressed in bacterial expression system assessed as residual binding level at 1 uM by Kinomescan method relative to control
[9] = molecular target: Serine/threonine-protein kinase 33 (Homo sapiens) (UniProt Q9BYT3); experiment: Binding affinity to wild-type human full length STK33 (M1 to L514 residues) expressed in bacterial expression system assessed as residual binding level at 1 uM by Kinomescan method relative to control
[10] = molecular target: cAMP-dependent protein kinase catalytic subunit PRKX (Homo sapiens) (UniProt P51817); experiment: Binding affinity to wild-type human partial length PRKX (M1 to F358 residues) expressed in bacterial expression system assessed as residual binding level at 1 uM by Kinomescan method relative to control
[11] = molecular target: Glycogen synthase kinase-3 beta (Homo sapiens) (UniProt P49841); experiment: Binding affinity to wild-type human full length GSK3B (M1 to T433 residues) expressed in mammalian expression system assessed as residual binding level at 1 uM by Kinomescan method relative to control; how it was run: as §1
Chain of Glycogen synthase kinase-3 beta (Homo sapiens) (P49841 whole entry, looked up, the tested form may be a part): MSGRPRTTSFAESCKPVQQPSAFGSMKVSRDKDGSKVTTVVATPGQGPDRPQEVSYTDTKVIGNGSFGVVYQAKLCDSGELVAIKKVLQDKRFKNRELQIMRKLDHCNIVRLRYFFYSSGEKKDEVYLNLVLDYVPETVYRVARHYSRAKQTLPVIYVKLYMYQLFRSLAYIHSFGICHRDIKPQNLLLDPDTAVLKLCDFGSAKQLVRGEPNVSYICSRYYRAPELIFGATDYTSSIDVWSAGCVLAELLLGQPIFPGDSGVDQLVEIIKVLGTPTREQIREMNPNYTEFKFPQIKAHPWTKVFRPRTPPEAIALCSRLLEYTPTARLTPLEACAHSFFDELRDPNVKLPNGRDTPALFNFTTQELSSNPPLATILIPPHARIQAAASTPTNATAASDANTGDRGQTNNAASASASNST

[12] = molecular target: Cyclin-dependent kinase 15 (Homo sapiens) (UniProt Q96Q40); experiment: Binding affinity to wild-type human full length PFTAIRE2 (M1 to W384 residues) expressed in bacterial expression system assessed as residual binding level at 1 uM by Kinomescan method relative to control; how it was run: as §1
Chain of Cyclin-dependent kinase 15 (Homo sapiens) (Q96Q40 whole entry, the tested form may be a part): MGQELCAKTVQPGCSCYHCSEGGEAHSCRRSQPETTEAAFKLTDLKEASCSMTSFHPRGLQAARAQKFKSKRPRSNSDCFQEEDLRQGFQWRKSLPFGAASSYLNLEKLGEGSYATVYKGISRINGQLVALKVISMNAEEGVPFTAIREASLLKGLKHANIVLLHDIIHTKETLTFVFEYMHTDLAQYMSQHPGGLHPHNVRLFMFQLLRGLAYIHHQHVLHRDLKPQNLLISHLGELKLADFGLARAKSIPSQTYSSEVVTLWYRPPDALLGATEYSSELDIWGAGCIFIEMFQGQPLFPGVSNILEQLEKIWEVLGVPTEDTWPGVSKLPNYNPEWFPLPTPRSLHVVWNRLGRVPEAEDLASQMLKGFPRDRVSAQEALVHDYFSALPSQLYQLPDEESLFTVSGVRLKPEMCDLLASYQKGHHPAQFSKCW

[13] = molecular target: Cyclin-dependent kinase 2 (Homo sapiens) (UniProt P24941); experiment: Binding affinity to wild-type human full length CDK2 (M1 to L298 residues) expressed in bacterial expression system assessed as residual binding level at 1 uM by Kinomescan method relative to control
[14] = molecular target: Protein kinase C iota type (Homo sapiens) (UniProt P41743); experiment: Binding affinity to wild-type human partial length PRKCI (H215 to V587 residues) expressed in mammalian expression system assessed as residual binding level at 1 uM by Kinomescan method relative to control
[15] = molecular target: Serine/threonine-protein kinase Nek5 (Homo sapiens) (UniProt Q6P3R8); experiment: Binding affinity to wild-type human partial length NEK5 (M1 to M279 residues) expressed in bacterial expression system assessed as residual binding level at 1 uM by Kinomescan method relative to control
[16] = molecular target: cAMP-dependent protein kinase catalytic subunit alpha (Homo sapiens) (UniProt P17612); experiment: Binding affinity to wild-type human partial length PKAC-alpha (G10 to F351 residues) expressed in bacterial expression system assessed as residual binding level at 1 uM by Kinomescan method relative to control
[17] = molecular target: Mitogen-activated protein kinase kinase kinase 9 (Homo sapiens) (UniProt P80192); experiment: Binding affinity to wild-type human partial length MLK1 (V88 to W426 residues) expressed in bacterial expression system assessed as residual binding level at 1 uM by Kinomescan method relative to control
[18] = test system: Leucine-rich repeat serine/threonine-protein kinase 2 (Homo sapiens), Q5S007 [G2019S]; experiment: Binding affinity to human partial length LRRK2 G2019S mutant (H970 to E2527 residues) expressed in mammalian expression system assessed as residual binding level at 1 uM by Kinomescan method relative to control
How it was run: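 Kinome-wide selectivity panel run by the KINOMEscan method, with the test compound at a single concentration of 1 μM. Wild-type and mutant kinases were profiled in the same screen.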

[19] = molecular target: TGF-beta receptor type-1 (Homo sapiens) (UniProt P36897); experiment: Binding affinity to wild-type human partial length TGFBR1 (D179 to M503 residues) expressed in bacterial expression system assessed as residual binding level at 1 uM by Kinomescan method relative to control
Chain of TGF-beta receptor type-1 (Homo sapiens) (P36897 whole entry, the tested form may be a part): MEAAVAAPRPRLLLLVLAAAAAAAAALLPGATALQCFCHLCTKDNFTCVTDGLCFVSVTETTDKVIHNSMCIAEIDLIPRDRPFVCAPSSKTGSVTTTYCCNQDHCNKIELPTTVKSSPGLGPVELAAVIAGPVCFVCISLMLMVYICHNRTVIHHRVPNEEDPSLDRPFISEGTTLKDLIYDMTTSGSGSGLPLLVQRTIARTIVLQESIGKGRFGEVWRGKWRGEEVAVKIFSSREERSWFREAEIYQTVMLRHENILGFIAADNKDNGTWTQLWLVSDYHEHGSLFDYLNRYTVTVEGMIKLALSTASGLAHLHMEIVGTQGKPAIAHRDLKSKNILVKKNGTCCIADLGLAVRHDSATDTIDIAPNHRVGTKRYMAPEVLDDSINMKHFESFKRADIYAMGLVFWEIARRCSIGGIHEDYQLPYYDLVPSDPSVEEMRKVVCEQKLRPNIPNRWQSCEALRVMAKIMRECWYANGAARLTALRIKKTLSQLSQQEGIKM

[20] = molecular target: Serine/threonine-protein kinase B-raf (Homo sapiens) (UniProt P15056); experiment: Binding affinity to wild-type human partial length BRAF (S429 to E741 residues) expressed in mammalian expression system assessed as residual binding level at 1 uM by Kinomescan method relative to control
[21] = molecular target: Membrane-associated tyrosine- and threonine-specific cdc2-inhibitory kinase (Homo sapiens) (UniProt Q99640); experiment: Binding affinity to wild-type human partial length PKMYT1 (A88 to G366 residues) expressed in bacterial expression system assessed as residual binding level at 1 uM by Kinomescan method relative to control
Chain of Membrane-associated tyrosine- and threonine-specific cdc2-inhibitory kinase (Homo sapiens) (Q99640 whole entry, the tested form may be a part): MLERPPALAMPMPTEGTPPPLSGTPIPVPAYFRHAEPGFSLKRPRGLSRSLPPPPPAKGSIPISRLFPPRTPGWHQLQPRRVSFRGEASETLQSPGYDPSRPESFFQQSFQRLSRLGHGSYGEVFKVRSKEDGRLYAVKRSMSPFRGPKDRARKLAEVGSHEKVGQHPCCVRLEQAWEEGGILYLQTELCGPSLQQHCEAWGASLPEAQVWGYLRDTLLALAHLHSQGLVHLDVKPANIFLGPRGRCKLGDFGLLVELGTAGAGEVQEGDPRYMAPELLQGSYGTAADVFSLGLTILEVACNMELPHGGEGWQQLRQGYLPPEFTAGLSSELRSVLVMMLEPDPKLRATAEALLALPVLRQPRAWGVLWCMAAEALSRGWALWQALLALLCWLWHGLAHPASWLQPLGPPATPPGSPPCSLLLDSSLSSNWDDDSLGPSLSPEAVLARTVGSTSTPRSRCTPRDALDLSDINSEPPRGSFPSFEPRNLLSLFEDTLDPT

[22] = molecular target: Ribosomal protein S6 kinase alpha-1 (Homo sapiens) (UniProt Q15418); experiment: Binding affinity to wild-type human partial length N-terminal RSK1 Kinase domain 1 (M1 to E388 residues) expressed in bacterial expression system assessed as residual binding level at 1 uM by Kinomescan method relative to control
Chain of Ribosomal protein S6 kinase alpha-1 (Homo sapiens) (Q15418 whole entry, the tested form may be a part): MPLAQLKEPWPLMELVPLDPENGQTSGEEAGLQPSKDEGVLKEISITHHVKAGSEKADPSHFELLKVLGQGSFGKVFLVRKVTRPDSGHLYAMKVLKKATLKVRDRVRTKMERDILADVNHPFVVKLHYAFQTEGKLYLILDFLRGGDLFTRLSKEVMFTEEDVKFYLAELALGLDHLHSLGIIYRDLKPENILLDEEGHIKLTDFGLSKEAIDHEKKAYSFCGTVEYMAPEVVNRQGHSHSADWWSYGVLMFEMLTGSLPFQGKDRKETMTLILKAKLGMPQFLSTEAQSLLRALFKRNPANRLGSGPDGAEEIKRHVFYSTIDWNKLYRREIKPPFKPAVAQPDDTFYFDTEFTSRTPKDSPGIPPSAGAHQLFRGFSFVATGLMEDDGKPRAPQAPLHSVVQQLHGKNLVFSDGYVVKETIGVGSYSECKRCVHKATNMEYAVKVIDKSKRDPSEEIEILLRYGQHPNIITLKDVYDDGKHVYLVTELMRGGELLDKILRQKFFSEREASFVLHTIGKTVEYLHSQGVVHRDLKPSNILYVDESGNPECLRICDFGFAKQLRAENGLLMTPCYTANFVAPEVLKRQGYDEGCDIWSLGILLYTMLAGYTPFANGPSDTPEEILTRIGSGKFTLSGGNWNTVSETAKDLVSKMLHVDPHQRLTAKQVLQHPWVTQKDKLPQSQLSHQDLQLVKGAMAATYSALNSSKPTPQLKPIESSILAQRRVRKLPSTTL

[23] = molecular target: Tyrosine-protein kinase receptor Tie-1 (Homo sapiens) (UniProt P35590); experiment: Binding affinity to wild-type human partial length TIE1 (T819 to A1138 residues) expressed in bacterial expression system assessed as residual binding level at 1 uM by Kinomescan method relative to control
[24] = molecular target: Cyclin-dependent kinase 18 (Homo sapiens) (UniProt Q07002); experiment: Binding affinity to wild-type human full length PCTK3 (M3 to F474 residues) expressed in bacterial expression system assessed as residual binding level at 1 uM by Kinomescan method relative to control; how it was run: as §1

Compound: C=CC(=O)Nc1cc(Nc2ncc(Cl)c(Nc3ccccc3S(=O)(=O)C(C)C)n2)c(OC)cc1N(C)CCN(C)C
- Activity [1]: 68%
- Activity [2]: 0.2%
- Activity [3]: 73%
- Activity [4]: 80%
- Activity [5]: 60%
- Activity [6]: 77%
- Activity [7]: 77%
- Activity [8]: 30%
- Activity [9]: 2%
- Activity [10]: 100%
- Activity [11]: 93%
- Activity [12]: 90%
- Activity [13]: 83%
- Activity [14]: 73%
- Activity [15]: 80%
- Activity [16]: 100%
- Activity [17]: 39%
- Activity [18]: 0.95%
- Activity [19]: 18%
- Activity [20]: 95%
- Activity [21]: 80%
- Activity [22]: 4.3%
- Activity [23]: 8.8%
- Activity [24]: 77%
